Assay [1] is described as follows: Selectivity for Trypanosoma cruzi triosephosphate isomerase over human triosephosphate isomerase.
In a further assay the test system is Trypanosoma cruzi. Description: Antiparasitic activity against Trypanosoma cruzi T2 epimastigotes assessed as growth inhibition at 25 uM after 5 days. Format: functional. A digest of the protocol:
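Late-log epimastigotes were grown axenically at 28 °C in BHI-tryptose with 5% fetal calf serum and seeded at 2×10^6/mL in medium containing compound (DMSO stock; final DMSO ≤1%, 1% DMSO control). Growth was read as A590 at day 0 and day 5. Inhibition = {1 − [(Ap − A0p)/(Ac − A0c)]} × 100. Means of two experiments.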

The target of assay [2] is Triosephosphate isomerase, glycosomal (Trypanosoma cruzi) (UniProt P52270). In words: Inhibition of Trypanosoma cruzi triosephosphate isomerase at 400 uM after 2 hrs. A digest of the protocol: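 Recombinant E. coli-expressed enzyme, dialyzed into 100 mM triethanolamine/10 mM EDTA pH 7.4, was incubated with compound (DMSO stock) in 100 mM triethanolamine, 10 mM EDTA, pH 7.4, 10% DMSO at 36 °C for 2 h. An aliquot was then assayed for activity (glyceraldehyde 3-phosphate to dihydroxyacetone phosphate, α-glycerol phosphate dehydrogenase-coupled) with 5 ng enzyme. Irreversible inhibition was scored as loss of activity; means of two experiments.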
Triosephosphate isomerase, glycosomal (Trypanosoma cruzi), sequence (P52270 whole entry): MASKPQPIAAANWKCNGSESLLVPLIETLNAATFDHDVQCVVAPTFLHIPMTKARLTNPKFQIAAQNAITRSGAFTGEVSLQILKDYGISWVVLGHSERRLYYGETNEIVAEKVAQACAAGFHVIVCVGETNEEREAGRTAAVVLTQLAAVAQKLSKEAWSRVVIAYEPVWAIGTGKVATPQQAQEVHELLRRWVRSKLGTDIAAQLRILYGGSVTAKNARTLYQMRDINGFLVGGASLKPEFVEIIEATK

Each structure is given as a SMILES string. The source made the active and inactive calls. No rule for the calls is given here.

Consider 22 molecules from ChEMBL document CHEMBL1629474, “Massive screening yields novel and selective Trypanosoma cruzi triosephosphate isomerase dimer-interface-irreversible inhibitors with anti-trypanosomal activity” (Eur J Med Chem, 2010).

In the case of `Cc1nnc[n+]([O-])c1/C=C/c1ccc([N+](=O)[O-])s1`, the Ratio in assay [1] is above 4. Besides, the result with Trypanosoma cruzi was Active. For the same molecule, the inhibition (commonly the relative decrease from the control value, in per cent) in assay [2] was found to be 28%.

In the case of `N#Cc1c(N)[n+]([O-])c2ccc(CN3CCN(C/C=C/c4ccccc4)CC3)cc2[n+]1[O-]`, in assay [1], the Ratio is above 4. Moreover, the result with Trypanosoma cruzi was Active. This molecule yielded an inhibition in assay [2] of 18%.

Take `CN(C)CCCNS(=O)(=O)NCCCN(C)C`: the Ratio in assay [1] is above 4. For the same molecule, the result in the assay with Trypanosoma cruzi was Active. This molecule also returned an inhibition in assay [2] of 0%.

As to `Nc1ccc2c(c1)[n+]([O-])c1cc(Cl)ccc1[n+]2[O-]`, the Ratio in assay [1] was above 4. Besides, the result in the assay with Trypanosoma cruzi was Active. In addition, in assay [2], the inhibition worked out at 64%.

In the case of `CCCCCCCNC(=O)N/N=C/c1ccc([N+](=O)[O-])o1`, the Ratio in assay [1] is above 4. In the assay with Trypanosoma cruzi, the outcome was Active. The inhibition in assay [2] stood at 60%.

As for `COc1ccc(NCc2c(-c3ccccc3)no[n+]2[O-])cc1`, the Ratio in assay [1] was above 4. Also, the result with Trypanosoma cruzi was Active. In addition, the inhibition in assay [2] stood at 39%.

Regarding `N#Cc1c2ccccc2[n+]([O-])n1-c1ccc([N+](=O)[O-])cc1`, in assay [1], the Ratio was above 4. Further, the result in the assay on Trypanosoma cruzi was Active. The molecule also showed an inhibition in assay [2] of 29%.

As to `O=C(O)c1ccc(-c2nsc(CO)n2)cc1`, in assay [1], the Ratio is above 4. For the same molecule, the outcome in the assay on Trypanosoma cruzi was Active. Further, in assay [2], the inhibition was found to be 15%.

As to `O=C(N/N=C/C=C/c1ccc([N+](=O)[O-])o1)Oc1ccccc1`, the Ratio in assay [1] was above 4. Besides, the result in the assay on Trypanosoma cruzi was Active. For the same molecule, the inhibition in assay [2] was found to be 45%.

Consider `O=[N+]([O-])c1ccccc1C=Cc1ccc2no[n+]([O-])c2c1`, for which, in assay [1], the Ratio is above 4. For the same molecule, in the assay with Trypanosoma cruzi, the result was Active. Besides, the inhibition in assay [2] was determined as 11%.

Consider `C=CCNC(=S)N/N=C/c1cccs1`, for which, in assay [1], the Ratio was above 4. In the assay with Trypanosoma cruzi, the result was Active. The inhibition in assay [2] came out at 2%.

As for `Cc1c(/C=C/c2ccc(N(C)C)cc2)[n+]([O-])cn[n+]1[O-]`, the Ratio in assay [1] is above 4. For the same molecule, in the assay on Trypanosoma cruzi, the result was Active. The same molecule gave an inhibition in assay [2] of 26%.

Turning to `CCCCNC(=O)N/N=C/c1ccc([N+](=O)[O-])s1`, the Ratio in assay [1] was above 4. Besides, the result in the assay on Trypanosoma cruzi was Active. Moreover, the inhibition in assay [2] stood at 18%.

For the molecule `O=[N+]([O-])c1ccc(N2CCOCC2)c([N+](=O)[O-])c1`, the Ratio in assay [1] is above 4. For the same molecule, in the assay on Trypanosoma cruzi, the result was Active. Moreover, the inhibition in assay [2] came out at 19%.

As for `NS(=O)(=O)NCc1ccccc1`, the Ratio in assay [1] was above 4. Further, in the assay on Trypanosoma cruzi, the result was Active. The molecule also registered an inhibition in assay [2] of 0%.

Take `[O-][n+]1onc2ccc(/C=C\c3ccccc3)cc21`: in assay [1], the Ratio was above 4. The outcome in the assay on Trypanosoma cruzi was Active. In assay [2], this molecule returned an inhibition of 0%.

Turning to `O=C(CN1C(=O)c2ccccc2C1=O)c1ccccc1`, the Ratio in assay [1] is above 4. Further, in the assay with Trypanosoma cruzi, the result was Active. The inhibition in assay [2] is 0%.

`CCCCNC(=O)N/N=C/c1ccc2no[n+]([O-])c2c1`: in assay [1], the Ratio was above 4. For the same molecule, the result in the assay with Trypanosoma cruzi was Active. The same molecule had an inhibition in assay [2] of 38%.

As to `[O-][n+]1onc(-c2ccccc2)c1CN1CCSCC1`, in assay [1], the Ratio is above 4. Also, the outcome in the assay on Trypanosoma cruzi was Active. The same molecule returned an inhibition in assay [2] of 47%.

Consider `[O-][n+]1onc2ccc(CSCCO)cc21`, for which, in assay [1], the Ratio is above 4. Besides, the outcome with Trypanosoma cruzi was Active. Further, in assay [2], the inhibition was determined as 0%.

`CCCCNC(=O)/C=C/c1ccc([N+](=O)[O-])o1`: in assay [1], the Ratio is above 4. Moreover, in the assay with Trypanosoma cruzi, the outcome was Active. In addition, in assay [2], the inhibition was 25%.

For `Cc1ccc2c(c1)=[N+]([O-])C(C)[N+]=2[O-]` (stereo unspecified), the Ratio in assay [1] was above 4. In addition, in the assay on Trypanosoma cruzi, the outcome was Active. Also, the inhibition in assay [2] was 18%.
